This note sets out measurements from ChEMBL document CHEMBL1125885, “Dopamine autoreceptor agonists as potential antipsychotics. 3.6-Propyl-4,5,5a,6,7,8-hexahydrothiazolo[4,5-f]quinolin-2-amine” (J Med Chem, 1991).

Experiment [1] deals with D(2) dopamine receptor (Rattus norvegicus) (UniProt P61169). The experiment can be described thus: Compound at 10E-5 M was tested in vitro for binding affinity towards dopamine receptor D2 in rat striatal membrane by using [3H]spiperone as radioligand. The experiment is classed as cell membranes. The following applies: Striatum.
The subject of another experiment is Mus musculus. The experiment can be described thus: Effective dose required to inhibit the Locomotor activity in mouse after ip administration. It is filed as functional.
For experiment [2], the system named is Rattus norvegicus. Briefly: Effective dose required to inhibit the Locomotor activity in Rat after po administration. It is filed as functional.
Experiment [3] relates to Rattus norvegicus. The experiment can be described thus: Values for the reversal of the increase in DOPA levels in the striatum of GBL-treated rats after ip administration of 10 mg/Kg. The experiment is classed as functional. The method in brief: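 Male Long-Evans rats were given the compound ip at 10 mg/kg 1 h before sacrifice. GBL (750 mg/kg ip) was given 30 min and NSD 1015 (100 mg/kg ip) 25 min before sacrifice. Striatal DOPA was measured by HPLC with electrochemical detection. The value is the percent reversal of the GBL-induced DOPA increase; n = 4 or 5 rats.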

In experiment [4] the test system is Rattus norvegicus. The experiment can be described thus: Percentage inhibition of DA neural firing after administration the compound at a dose of 2.5 mg/Kg through ip route in rats. It is filed as functional. The following applies: for inhibition in vivo at 2.5 mg/kg: Rattus norvegicus, ip.
The next experiment concerns the target D(1A) dopamine receptor (Rattus norvegicus, UniProt P18901). The experiment can be described thus: In vitro binding affinity towards dopamine receptor D1 in rat striatal membrane using [3H]-SCH- 23390. The experiment is classed as cell membranes, Striatum. The method in brief:
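Dopamine D1 binding in rat striatal membranes with the selective D1 antagonist [3H]SCH23390. IC50 comes from four or five compound concentrations, each run in triplicate, fitted by nonlinear regression.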

The next experiment deals with D(2) dopamine receptor (Rattus norvegicus, UniProt P61169). The experiment can be described thus: Binding affinity towards dopamine receptor D2 in rat striatal membrane using [3H]spiperone. It is filed as cell membranes, Striatum.
Experiment [5] has as its system Rattus norvegicus. The experiment can be described thus: Compound was tested for inhibition of locomotor activity after sc administration in rat. It is filed as functional. In a few lines: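 Spontaneous exploratory locomotor activity in rats after sc dosing. […] 5-12 animals were used per dose.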
Experiment [6] deals with Rattus norvegicus. Briefly: Values for the reversal of the increase in DOPA levels in the striatum of GBL-treated rats after ip administration. The experiment is classed as functional. In a few lines: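 Male Long-Evans rats received test compound ip 1 h before sacrifice, GBL 750 mg/kg ip 30 min before, and NSD 1015 100 mg/kg ip 25 min before. Striatal DOPA was quantified by HPLC with electrochemical detection, n = 4 or 5 rats. ED50 (95% CI) is the dose reversing the GBL-induced DOPA rise.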

Experiment [7] can be described thus: Compound was tested for inhibition of Sidman conditioned avoidance in squirrel monkeys upon peroral administration. The following applies: po. The experiment is classed as functional. The method in brief: (§1)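 Sidman avoidance in squirrel monkeys with oral dosing. ED50 (95% CL) is derived from three doses, with four animals tested per dose.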
The subject of experiment [8] is Rattus norvegicus. Briefly: Dose to effect on Brain DOPA synthesis upon ip administration. The experiment is classed as functional. The method in brief: (§2)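 Rats were dosed with NSD 1015 at 100 mg/kg ip 25 min before sacrifice and received no GBL. Test compound was given ip 1 h before sacrifice. Striatal DOPA was measured by HPLC with electrochemical detection and expressed as percent of control, n = 4 rats. Significance was set at p < 0.05 vs control.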

Experiment [9] relates to Rattus norvegicus. The experiment can be described thus: Compound was tested for stimulation of locomotor activity after sc administration in rat. The experiment is classed as functional.
Experiment [10] is filed under the species Rattus norvegicus. The experiment can be described thus: Compound was tested for effect on brain DOPA synthesis in the striatum of NSD 1015 rat. The experiment is classed as functional. In a few lines:
as §2

Experiment [11] can be described thus: Minimal effective oral dose that induced EPS signs in at least one squirrel monkey upon peroral administration. It is filed as functional, Cercopithecidae.
The species entered for experiment [12] is Rattus norvegicus. The experiment can be described thus: The compound was tested for effect on brain DOPA synthesis in the striatum of NSD 1015 rat. The experiment is classed as functional. The method in brief:
as §2

Experiment [13] has as its system Rattus norvegicus. Briefly: Effective dose for the reversal of the increase in DOPA levels in the striatum of GBL-treated rats after ip administration. It is filed as functional. In a few lines:
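Male Long-Evans rats got test compound ip 1 h before sacrifice, GBL 750 mg/kg ip 30 min before and NSD 1015 100 mg/kg ip 25 min before. Striatal DOPA was measured by HPLC with electrochemical detection, n = 4 or 5 rats. ED50 (95% CI) is the dose reversing the GBL-induced DOPA rise; percent reversal at a single test dose is given otherwise.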

The test system of experiment [14] is Rattus norvegicus. The experiment can be described thus: Effective dose required to inhibit the Locomotor activity in rat after po administration. It is filed as functional. In a few lines: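 Inhibition of spontaneous locomotor activity in rats after oral dosing. ED50 is generated from four to six doses, with 5-12 animals per dose.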
Experiment [15] is described as follows: Compound was tested for inhibition of Sidman conditioned avoidance in squirrel monkeys upon peroral administration. The following applies: Cercopithecidae, po. It is filed as functional. The method in brief:
as §1

Experiment [16] relates to Rattus norvegicus. The experiment can be described thus: Percentage inhibition of DA neural firing after administration the compound at a dose of 0.25 mg/kg through ip route in rats. It is filed as functional. The note with it: route intraperitoneal.
The mark [17] stands for this setting: Mus musculus, ip, read-out: ED50.
[18] abbreviates: Rattus norvegicus, po, read-out: ED50.
Setting [19] is: Rattus norvegicus, sc, read-out: ED50.

Structures are written as SMILES. pIC50: −log10 of the molar value. Where only a bound is given, the exact number is not on record here.

Chain of D(2) dopamine receptor (Rattus norvegicus) (P61169 whole entry): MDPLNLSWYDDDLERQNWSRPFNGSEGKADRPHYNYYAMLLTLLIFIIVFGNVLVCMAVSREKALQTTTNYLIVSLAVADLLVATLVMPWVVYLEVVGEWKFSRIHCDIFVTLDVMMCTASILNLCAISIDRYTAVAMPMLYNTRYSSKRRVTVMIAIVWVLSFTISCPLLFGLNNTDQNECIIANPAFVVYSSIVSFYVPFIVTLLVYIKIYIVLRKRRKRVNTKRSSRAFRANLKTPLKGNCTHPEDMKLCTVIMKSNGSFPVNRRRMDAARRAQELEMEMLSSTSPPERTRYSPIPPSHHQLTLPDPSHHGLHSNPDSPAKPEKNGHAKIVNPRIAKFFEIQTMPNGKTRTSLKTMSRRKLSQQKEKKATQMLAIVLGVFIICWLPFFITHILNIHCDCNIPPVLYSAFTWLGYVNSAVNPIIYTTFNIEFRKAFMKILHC
Chain of D(1A) dopamine receptor (P18901 whole entry): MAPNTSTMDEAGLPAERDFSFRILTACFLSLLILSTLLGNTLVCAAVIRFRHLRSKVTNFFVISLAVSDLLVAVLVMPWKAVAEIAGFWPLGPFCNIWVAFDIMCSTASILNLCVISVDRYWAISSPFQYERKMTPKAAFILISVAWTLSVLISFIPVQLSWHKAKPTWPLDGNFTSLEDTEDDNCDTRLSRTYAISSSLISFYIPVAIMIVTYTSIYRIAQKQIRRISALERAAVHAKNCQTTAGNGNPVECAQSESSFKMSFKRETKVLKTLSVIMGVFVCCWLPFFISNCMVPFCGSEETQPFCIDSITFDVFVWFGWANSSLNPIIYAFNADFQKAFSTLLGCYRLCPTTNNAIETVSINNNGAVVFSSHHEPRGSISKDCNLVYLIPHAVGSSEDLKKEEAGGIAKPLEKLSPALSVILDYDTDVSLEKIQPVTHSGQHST
Chain of D(2) dopamine receptor (P61169 whole entry): as the sequence (P61169 whole entry) above

With `Nc1nc2c(s1)CCC1NCCCC21` (stereo in doubt; 26) [listing 1 of 2 here], the inhibition (as a rule, the share of the control response that was lost under treatment) in experiment [1] was 14%.

For `CCCN1CCC=C2c3nc(N)sc3CCCC21` (stereo not drawn), the ED50 (in general, the midpoint of the dose-response relation) in the experiment on Mus musculus (setting [17]) was > 20 mg/kg; in the experiment on Rattus norvegicus [2] (setting [18]) it was > 30 mg/kg. This molecule also gave an inhibition in experiment [1] of 18%.

As to `CCCN1CCCC2c3nc(N)sc3CCC21` (stereo in doubt; 29), the Reversal in the experiment on Rattus norvegicus [3] turned out to be 100%. Moreover, the inhibition in vivo – broadly, the percentage by which the read-out fell short of the control – at 2.5 mg/kg in the experiment with Rattus norvegicus [4] came out at 94%. In addition, the ED50 in the experiment with Mus musculus turned out to be 7 mg/kg. For the same molecule, the results for the pIC50 at D(1A) dopamine receptor and at D(2) dopamine receptor were < 5.00 and 5.91, respectively.

On to `CCCN1CCC2=C(CCc3sc(N)nc32)C1`, for which the ED50 with Mus musculus (setting [17]) turned out to be 18.8 mg/kg. Further, on D(1A) dopamine receptor, the pIC50 (in general, −log10 of the IC50, conventionally taken in molar units) is 5.00.

As to `CCCN1CCCC2c3nc(N)sc3CCC21` (stereo in doubt; 28) [listing 1 of 2 here], the inhibition in experiment [1] was 16%.

With `CCCN1CCC2=C(C1)c1nc(N)sc1CC2`, at D(1A) dopamine receptor, the pIC50 is < 5.00.

Turning to `CCCN1CCC=C2c3nc(N)sc3CCC21` (racemic), the ED50 amounted to 0.9 mg/kg in the experiment on Rattus norvegicus [5] (setting [19]); 4 mg/kg in the experiment on Rattus norvegicus [6]; 9.4 mg/kg in the experiment with Mus musculus (setting [17]); 11.2 mg/kg in experiment [7]; 14.5 mg/kg in the experiment with Rattus norvegicus [9] (setting [19]); 18.9 mg/kg in the experiment on Rattus norvegicus [2] (setting [18]). In the experiment on Rattus norvegicus [4], this molecule registered an inhibition in vivo at 2.5 mg/kg of 100%. Also, the Dose in the experiment on Rattus norvegicus [8] turned out to be 5 mg/kg. Also, the Control in the experiment filed under Rattus norvegicus [10] is reported as 63%. Besides, at D(1A) dopamine receptor, the pIC50 was < 5.00. The “EPS MED” value in experiment [11] was >10 mg/kg.

In turn, `CSc1ccc2c(c1)N(CCC1CCCCN1C)c1ccccc1S2` (stereo not drawn) [THIORIDAZINE] returned a 50% effective dose (ED50) in [7] of 3.9 mg/kg. Besides, in experiment [11], the “EPS MED” value was <2.5 mg/kg.

Regarding `CCCN1CCCC(c2cccc(O)c2)C1` (single isomer, unassigned; (+)), the ED50 worked out at 3 mg/kg in the experiment with Rattus norvegicus [5] (setting [19]) and 5.8 mg/kg with Rattus norvegicus [9] (setting [19]). Further, the Reversal with Rattus norvegicus [3] is recorded as 58%. The same molecule registered an inhibition in vivo at 2.5 mg/kg with Rattus norvegicus [4] of 100%.

As for `CCCN1CC=C2c3nc(N)sc3CCC2C1` (stereo not drawn), the median effective dose (ED50) with Mus musculus (setting [17]) was > 30 mg/kg. Further, at D(1A) dopamine receptor, the pIC50 was < 5.00.

`CCCN1CCCC2c3nc(N)sc3CCC21` (stereo in doubt; 28) [listing 2 of 2 here]: the 50% effective dose (ED50) in the experiment with Mus musculus was >30 mg/kg.

As to `Nc1nc2c(s1)CCC1NCCCC21` (stereo in doubt; 26) [listing 2 of 2 here], in the experiment with Mus musculus (setting [17]), the 50% effective dose (ED50) was > 30 mg/kg.

With `CCCN1CCC=C2c3nc(N)sc3CC[C@@H]21` (stereo in doubt; (+)-6), the ED50 worked out at 0.3 mg/kg with Rattus norvegicus [5]; 1.3 mg/kg in the experiment with Rattus norvegicus [6]; 3.7 mg/kg in the experiment on Mus musculus; 8.3 mg/kg in experiment [7]; 6.8 mg/kg in the experiment with Rattus norvegicus [9]; 7 mg/kg in the experiment on Rattus norvegicus [2]. In addition, the Inhibition (as a rule, the percentage by which the read-out fell short of the control) in the experiment with Rattus norvegicus [4] is listed as 91%. This molecule came in with a Dose in the experiment on Rattus norvegicus [8] of 2.5 mg/kg. Besides, the Control in the experiment filed under Rattus norvegicus [12] amounted to 52.4%. Also, the negative-log IC50 (pIC50) on D(1A) dopamine receptor is < 5.00. Moreover, the “EPS MED” value in experiment [11] is >30 mg/kg.

For `CCCN1CCC=C(c2csc(N)n2)C1`, the median effective dose (ED50) was 1.3 mg/kg with Rattus norvegicus [13], 3.1 mg/kg in the experiment with Rattus norvegicus [14] and 4.3 mg/kg with Mus musculus (setting [17]). In the experiment with Rattus norvegicus [4], this molecule came in with an inhibition in vivo at 2.5 mg/kg of 100%. The pIC50 is 5.00 at D(1A) dopamine receptor and 6.24 at D(2) dopamine receptor.

`CCCN1CCC=C2c3nc(N)sc3CC[C@@H]21` (stereo in doubt; (-)-6): the ED50 in the experiment with Rattus norvegicus [5] was 2.5 mg/kg; in [15], > 30 mg/kg; with Mus musculus, 20.4 mg/kg; in the experiment with Rattus norvegicus [9], >30 mg/kg; with Rattus norvegicus [2] it was >30 mg/kg. In addition, the Reversal in the experiment on Rattus norvegicus [3] was 14%. In the experiment with Rattus norvegicus [4], this molecule yielded an Inhibition of 22%. The Dose with Rattus norvegicus [8] came to 20 mg/kg. The molecule also displayed a Control in the experiment listed under Rattus norvegicus [10] of 153.2%.

Consider `CCCN1CCCC2c3nc(N)sc3CCCC21` (stereo not drawn), for which the ED50 with Mus musculus (setting [17]) was > 30 mg/kg. The molecule further gave an inhibition in experiment [1] of 10%.

Regarding `CN1CCc2cccc3c2[C@H]1Cc1ccc(O)c(O)c1-3` [APOMORPHINE], the ED50 with Rattus norvegicus [5] (setting [19]) was 0.03 mg/kg; in the experiment with Rattus norvegicus [14] it was > 30 mg/kg; in the experiment on Mus musculus (setting [17]), 6.9 mg/kg; in the experiment on Rattus norvegicus [9] (setting [19]), 0.07 mg/kg. In the experiment with Rattus norvegicus [16], the inhibition in vivo at 0.25 mg/kg was determined as 100%.

`Nc1nc2c(s1)CCC1NCCCC21` (stereo in doubt; 27): the inhibition in experiment [1] stood at 10%.
